Reference: the RNAGym collection of RNA variant scans (doi:10.1038/s41586-018-0170-7)

B1: tRNA (parent)
chain: GUUCCGUUGGCGUAAUGGUAACGCGUCUCCCUCCUAAGGAGAAGACUGCGGGUUCGAGUCCCGUACGGAACG

Variants of: B1
Assay: yeast fitness, log relative to wild type (ln ratio); higher = fitter; tRNA-Arg(CCU), competitive growth, 37 C, 1 M NaCl
Summary of the method: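 For each genotype, fitness is defined as the natural log of its generation number over the wild type's. The tRNA-Arg(CCU) variant library was on a HIS3 centromeric plasmid in BY4742 with the chromosomal gene removed, and pools were first grown 4 generations in SC-HIS at 30 °C and then ~6.5 generations (~26.5 h) in SC-HIS 1M NaCl at 37 °C. Generations were calculated from OD-scaled log2 output/input frequency, weighted by inverse variance across replicates, using counts from 125 bp paired-end Illumina sequencing.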

Point of comparison: AGUCCUUUGGCGUAAUGGUAACGCGUCUCCCUCCUAAGGAGAAGAUUGCGGGUUCGAGUCCCGUAUGGGGUG, “yeast fitness (ln)” value -0.244. Against it:
- AGUCCUUUGGCGUAAUGGUAACGCGUUUCCCUCCUAAGGAGAAGACUGCGGGUUCGAGUCCCGUAUGGAACG — lower, -0.38
- AGUCCUUUGGCGUAAUGGUAACGCGUUUCCCUCCUAAGGAGAAGACUGCGGGUUCGAGUCCCGUAUGGGUUG — lower, -0.407
- AGUCCUUUGGCGUAAUGGUAACGCGUUUCCCUCCUAAGGAGAAGAUUGCGGGUUCGAGUCCCGUAUGGGAUG — lower, -0.434
- AGUCCUUUGGCGUAAUGGUAACGCGUCUCCCUCCUAAGGAGAAGAUUGCGGGUUCGAGUCCCGUAAGGGUCG — higher, -0.0992
- AGUCCUUUGGCGUAAUGGUAACGCGUUUCCCUCCUAAGGAGAAGACUGCGGGUUCGAGUCCCGUAAGGAUUG — higher, -0.168
- AGUCCUUUGGCGUAAUGGUAACGCGUUUCCCUCCUAAGGAGAAGAUUGCGGGUUCGAGUCCCGUAAGGAUUG — higher, -0.0752
- AGUCCUUUGGCGUAAUGGUAACGCGUUUCCCUCCUAAGGAGAAGAUUGCGGGUUCGAGUCCCGUAAGGAGUG — higher, -0.239
- AGUCCUUUGGCGUAAUGGUAACGCGUUUCCCUCCUAAGGAGAAGAUUGCGGGUUCGAGUCCCGUAAGGGUUG — lower, -0.513
- AGUCCUUUGGCGUAAUGGUAACGCGUCUCCCUCCUAAGGAGAAGAUUGCGGGUUCGAGUCCCGUACGGAUUG — lower, -0.511
- AGUCCUUUGGCGUAAUGGUAACGCGUUUCCCUCCUAAGGAGAAGAUUGCGGGUUCGAGUCCCGUAAGGAAUG — higher, -0.175
- AGUCCUUUGGCGUAAUGGUAACGCGUUUCCCUCCUAAGGAGAAGAUUGCGGGUUCGAGUCCCGUAUGGGGUG — lower, -0.339
- AGUCCUUUGGCGUAAUGGUAACGCGUCUCCCUCCUAAGGAGAAGAUUGCGGGUUCGAGUCCCGUAAGGAGCG — lower, -0.258
- AGUCCUUUGGCGUAAUGGUAACGCGUCUCCCUCCUAAGGAGAAGAUUGCGGGUUCGAGUCCCGUAAGGAUCG — higher, -0.234
- AGUCCUUUGGCGUAAUGGUAACGCGUUUCCCUCCUAAGGAGAAGAUUGCGGGUUCGAGUCCCGUACGGAUUG — higher, -0.242
- AGUCCUUUGGCGUAAUGGUAACGCGUUUCCCUCCUAAGGAGAAGAUUGCGGGUUCGAGUCCCGUAAGGGGUG — lower, -0.417
- AGUCCUUUGGCGUAAUGGUAACGCGUUUCCCUCCUAAGGAGAAGACUGCGGGUUCGAGUCCCGUAUGGGUCG — lower, -0.307
- AGUCCUUUGGCGUAAUGGUAACGCGUUUCCCUCCUAAGGAGAAGACUGCGGGUUCGAGUCCCGUAUGGGGCG — lower, -0.333
- AGUCCUUUGGCGUAAUGGUAACGCGUUUCCCUCCUAAGGAGAAGAUUGCGGGUUCGAGUCCCGUAUGGAUUG — lower, -0.334
- AGUCCUUUGGCGUAAUGGUAACGCGUUUCCCUCCUAAGGAGAAGAUUGCGGGUUCGAGUCCCGUACGGGUCG — lower, -0.314
- AGUCCUUUGGCGUAAUGGUAACGCGUUUCCCUCCUAAGGAGAAGAUUGCGGGUUCGAGUCCCGUACGGGGCG — lower, -0.474
- AGUCCUUUGGCGUAAUGGUAACGCGUUUCCCUCCUAAGGAGAAGACUGCGGGUUCGAGUCCCGUAUGGGAUG — lower, -0.425
- AGUCCUUUGGCGUAAUGGUAACGCGUUUCCCUCCUAAGGAGAAGACUGCGGGUUCGAGUCCCGUAUGGAGCG — lower, -0.357
- AGUCCUUUGGCGUAAUGGUAACGCGUUUCCCUCCUAAGGAGAAGACUGCGGGUUCGAGUCCCGUAUGGAUCG — lower, -0.386
- AGUCCUUUGGCGUAAUGGUAACGCGUCUCCCUCCUAAGGAGAAGAUUGCGGGUUCGAGUCCCGUAAGGAAUG — higher, -0.179
- AGUCCUUUGGCGUAAUGGUAACGCGUUUCCCUCCUAAGGAGAAGAUUGCGGGUUCGAGUCCCGUAUGGGUCG — lower, -0.339
- AGUCCUUUGGCGUAAUGGUAACGCGUUUCCCUCCUAAGGAGAAGAUUGCGGGUUCGAGUCCCGUAUGGGGCG — lower, -0.308
- AGUCCUUUGGCGUAAUGGUAACGCGUUUCCCUCCUAAGGAGAAGAUUGCGGGUUCGAGUCCCGUACGGAAUG — lower, -0.259
- AGUCCUUUGGCGUAAUGGUAACGCGUUUCCCUCCUAAGGAGAAGAUUGCGGGUUCGAGUCCCGUAUGGGUUG — lower, -0.462
- AGUCCUUUGGCGUAAUGGUAACGCGUCUCCCUCCUAAGGAGAAGAUUGCGGGUUCGAGUCCCGUAUGGGGCG — lower, -0.347
- AGUCCUUUGGCGUAAUGGUAACGCGUCUCCCUCCUAAGGAGAAGAUUGCGGGUUCGAGUCCCGUAUGGGUCG — lower, -0.288
- AGUCCUUUGGCGUAAUGGUAACGCGUUUCCCUCCUAAGGAGAAGAUUGCGGGUUCGAGUCCCGUACGGGAUG — lower, -0.26
- AGUCCUUUGGCGUAAUGGUAACGCGUCUCCCUCCUAAGGAGAAGAUUGCGGGUUCGAGUCCCGUACGGGGUG — lower, -0.309
- AGUCCUUUGGCGUAAUGGUAACGCGUUUCCCUCCUAAGGAGAAGAUUGCGGGUUCGAGUCCCGUAUGGAACG — lower, -0.271
- AGUCCUUUGGCGUAAUGGUAACGCGUUUCCCUCCUAAGGAGAAGAUUGCGGGUUCGAGUCCCGUAAGGAACG — higher, -0.2
- AGUCCUUUGGCGUAAUGGUAACGCGUUUCCCUCCUAAGGAGAAGAUUGCGGGUUCGAGUCCCGUAUGGAAUG — lower, -0.285
- AGUCCUUUGGCGUAAUGGUAACGCGUUUCCCUCCUAAGGAGAAGAUUGCGGGUUCGAGUCCCGUACGGAACG — higher, -0.217
